Assay results as given in ChEMBL document CHEMBL1140780, “The expedient synthesis of 1,5-benzothiazepines as a family of cytotoxic drugs” (Bioorg Med Chem Lett, 2008).

Legend:
HL-60 [1] = test: Photocytotoxicity against human HL60 cells irradiated with 2.5 J cm^-2 ultraviolet radiation after 72 hrs by MTT assay; type: functional; details: HL-60, light or radiation study
How it was run: (§1)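 Culture media, each with penicillin G, streptomycin and 10% FBS: HL-60 in RPMI-1640, NCTC 2544 in DMEM, LoVo in Ham's F12. Seeding was 8 × 10³ HL-60 or 5 × 10³ NCTC 2544/LoVo cells per well, 18 h at 37 °C. Drug in DMSO diluted with HBSS pH 7.2 was added for 30 min at 37 °C, then UVA applied (dose measured at 365 nm). Medium was replaced, 72 h incubation, MTT read-out. GI50 is the concentration giving 50% growth inhibition.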

HL-60 [2] = test: Photocytotoxicity against human HL60 cells irradiated with 1.25 J cm^-2 ultraviolet radiation after 72 hrs by MTT assay; type: functional; details: HL-60, light or radiation study; how it was run: as §1
[3] = Photocytotoxicity against human NCTC 2544 cells irradiated with 2.5 J cm^-2 ultraviolet radiation after 72 hrs by MTT assay; type: cell-based; how it was run: as §1
[4] = Photocytotoxicity against human NCTC 2544 cells irradiated with 1.25 J cm^-2 ultraviolet radiation after 72 hrs by MTT assay; type: cell-based; how it was run: as §1
LoVo [5] = test: Photocytotoxicity against human LoVo cells irradiated with 2.5 J cm^-2 ultraviolet radiation after 72 hrs by MTT assay; type: functional; details: light or radiation study; how it was run: as §1
LoVo [6] = test: Photocytotoxicity against human LoVo cells irradiated with 1.25 J cm^-2 ultraviolet radiation after 72 hrs by MTT assay; type: functional; details: light or radiation study; how it was run: as §1

COc1ccc2c(c1)SC(C(=O)O)CC(c1ccc(F)cc1C)=N2 (stereo not given)
GI50 (HL-60 [1]): 10 µM | GI50 (HL-60 [2]): > 10 µM

Cc1cc(F)ccc1C1=Nc2ccc(Cl)cc2SC(C(=O)O)C1 (stereo not given)
GI50 (HL-60 [1]): 6.8 µM | GI50 (HL-60 [2]): > 10 µM

Cc1cc(F)ccc1C1=Nc2c(Br)cccc2SC(C(=O)O)C1 (stereo not given)
GI50 at 72 h [3]: > 20 µM | GI50 at 72 h [4]: > 20 µM | GI50 (LoVo [5]): 13.2 µM | GI50 (LoVo [6]): > 20 µM | GI50 (HL-60 [1]): 0.9 µM | GI50 (HL-60 [2]): 2.5 µM

Cc1cc(F)ccc1C1=Nc2c(F)cccc2SC(C(=O)O)C1 (stereo not given)
GI50 at 72 h [3]: 2.6 µM | GI50 at 72 h [4]: 7 µM | GI50 (LoVo [5]): 1.94 µM | GI50 (LoVo [6]): 3.8 µM | GI50 (HL-60 [1]): 0.8 µM | GI50 (HL-60 [2]): 6.6 µM

Cc1cc(F)ccc1C1=Nc2c(Cl)cccc2SC(C(=O)O)C1 (stereo not given)
GI50 at 72 h [3]: 6.9 µM | GI50 at 72 h [4]: > 20 µM | GI50 (LoVo [5]): 9.8 µM | GI50 (LoVo [6]): 16.8 µM | GI50 (HL-60 [1]): 6.9 µM | GI50 (HL-60 [2]): > 10 µM

Cc1ccc2c(c1)SC(C(=O)O)CC(c1ccc(F)cc1C)=N2 (stereo not given)
GI50 (HL-60 [1]): 10 µM | GI50 (HL-60 [2]): > 10 µM

COc1cccc2c1C(=O)c1c(O)c3c(c(O)c1C2=O)C[C@@](O)(C(=O)CO)C[C@@H]3O[C@H]1C[C@H](N)[C@H](O)[C@H](C)O1 [DOXORUBICIN]
GI50 at 72 h [3]: 1.32 µM | GI50 at 72 h [4]: 3.04 µM | GI50 (LoVo [5]): 5.48 µM | GI50 (LoVo [6]): 8.54 µM | GI50 (HL-60 [1]): 1.45 µM | GI50 (HL-60 [2]): 2.36 µM
